Rpn11 inh: Rpn11 (human) deubiquitinase inhibition; O00487; human 26S proteasome, Ub4-pepOG fluorescence polarization; 20S core pre-blocked with epoxomicin; inhibition, % at 20 µM; hit rate 0.59% among 360,000; AID 588493;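 active means inhibition at 20 µM, scaled to each plate's controls, above about 33%, limit read from the data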
TPT1 inhibitor: blocks Candida albicans tRNA 2'-phosphotransferase | hit rate 0.81% among 300,000 | inhibition, % at 5 µM | recombinant caTPT1, FP RNA substrate dephosphorylation;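 active means inhibition above the mean of all tested compounds plus 3 SD, set per screening campaign, cut at about 24% in these data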
HNF4A DNA FP: change in binding of human HNF4 alpha to DNA | P41235 | HNF4a-FITC DNA binding, fluorescence polarization, 1 h | activity change, % at 10 µM | hit rate 0.3% among 360,000; in the data active means activity change above about 30%, passing the limit was not always enough
Target sequence (P41235 whole entry, looked up): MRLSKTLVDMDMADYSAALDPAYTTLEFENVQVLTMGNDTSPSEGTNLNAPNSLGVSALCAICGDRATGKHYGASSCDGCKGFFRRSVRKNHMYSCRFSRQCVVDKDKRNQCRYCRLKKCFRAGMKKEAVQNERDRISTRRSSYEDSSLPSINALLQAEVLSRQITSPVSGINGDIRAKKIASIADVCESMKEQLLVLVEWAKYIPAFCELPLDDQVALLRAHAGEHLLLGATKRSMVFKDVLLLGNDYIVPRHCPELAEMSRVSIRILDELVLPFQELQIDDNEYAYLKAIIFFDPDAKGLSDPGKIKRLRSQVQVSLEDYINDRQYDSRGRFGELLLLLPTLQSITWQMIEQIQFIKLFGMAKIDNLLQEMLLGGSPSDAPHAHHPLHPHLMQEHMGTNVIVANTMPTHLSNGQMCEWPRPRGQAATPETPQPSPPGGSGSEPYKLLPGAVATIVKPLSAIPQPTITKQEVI
CSN inh: blocks human CSN-mediated cullin deneddylation | Q92905 | inhibition, % at 12.5 µM | hit rate 0.38% among 360,000 | Purified CSN, SCF-Nedd8-OG deneddylation, fluorescence polarization | AID 651999;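 active means pattern-corrected inhibition above about 35%, with an unprinted fluorescence ratio check between 0.5 and 1.5, limit read from the data, passing the limit was not always enough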
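assay system = purified human Csn5 enzyme expressed in HEK293T cells | amount = 0.24 nM enzyme | buffer or medium = Tris/NaCl/DTT buffer, pH 7.5 | reagent = 10 nM SCFSkp2-Nedd8OG | compound = one concentration, 12.5 µM, 0.25% DMSO | times = 90 min reaction at room temperature | signal = FP | read-out basis = % inhibition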
SENP1 FRET inh: inhibitors of human SENP1 SUMO protease catalytic domain; Q9P0U3; recombinant SENP1 catalytic domain, CyPet-SUMO1-YPet FRET cleavage; inhibition, % at 10 µM; hit rate 0.21% among 360,000;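 active means inhibition at least 30% at 10 µM, raw YFP signal under a set limit, fluorescence ratio 0.5 to 1.5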
Target sequence (Q9P0U3 419-644 limits assumed): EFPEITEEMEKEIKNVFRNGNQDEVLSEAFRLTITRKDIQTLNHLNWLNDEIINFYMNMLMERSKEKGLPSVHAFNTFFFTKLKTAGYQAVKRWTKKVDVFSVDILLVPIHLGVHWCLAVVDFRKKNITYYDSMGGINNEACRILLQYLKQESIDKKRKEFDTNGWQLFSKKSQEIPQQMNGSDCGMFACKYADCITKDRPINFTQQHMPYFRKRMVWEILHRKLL
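Material – human SENP1 catalytic domain · Input – SENP1 enzyme, 20 pM final · Compound dosing – single concentration of 10 µM compound, 0.5% DMSO final · Timing – enzyme reaction for 50 min at room temperature, dark · Measured by – FRET fluorescence in CFP and YFP emission channels · Control set – no-enzyme wells low, DMSO-plus-enzyme wells high control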
Large screens that a line does not name were inactive. In the library only some 1.6% were active in any assay of this set; here they are far more common.

Cc1ccc(-c2cn(-c3ccccc3F)c(=S)[nH]2)cc1	none
COc1ccc(NC2CCCN(C(=O)c3cccc(C)n3)C2)cc1OC (centres undefined)	none
CCN(CC)CCCNC(=O)CSc1nc(C)cc(C)n1	none
O=c1nc(Nc2ccccc2)sc2ccc([N+](=O)[O-])cc12	CSN inh 43
O=c1oc(/C=C/c2ccccc2)nc2sc3c(c12)CCC3	HNF4A DNA FP 47 (not shown: Rpn11 inh)
CCCCC(=Nc1ccc(N)cc1)C1=C(O)C(C(=O)OC)C(C)(C)CC1=O (centres undefined)	SENP1 FRET inh 48
CC(Oc1ccc(Cl)cc1Cl)C(=O)Nc1ccncc1 (centres undefined)	CSN inh 48
Cc1cc(C(=O)Nc2cccc(C(=O)O)c2)c(C)o1	none
N#Cc1c(NC(=S)NC(=O)c2ccccc2)sc2c1CCN(CCc1ccccc1)C2	TPT1 inhibitor 98 (no result: Rpn11 inh, HNF4A DNA FP, CSN inh, SENP1 FRET inh)
CC(C)(C)Nc1c(-c2ccc(O)cc2)nc2ccc(Cl)cn12	none
CN1/C(=C/c2cccc[n+]2CCO)Sc2ccccc21	none
CCOC(=O)C1CCCN(C(=O)c2ccc(F)c(C)c2)CC1 (centres undefined)	none (no result: TPT1 inhibitor)
COc1ccc(S(=O)(=O)N(C)C[C@H]2Oc3c(NC(=O)NC(C)C)cccc3C(=O)N([C@H](C)CO)C[C@@H]2C)cc1	none (no result: TPT1 inhibitor)
COc1cc(C(=O)NNC2=NC(C)(C)Cc3cc(C)c(C)cc32)cc(OC)c1OC	none
O=C(CSc1nnc(-c2ccco2)o1)c1ccc[nH]1	CSN inh 38
Cn1c2c(c(=O)n(C)c1=O)CS(=O)c1ccccc1N2 (centres undefined)	none (no result: TPT1 inhibitor)
CC(C)c1ccc(-n2cccc2/C=C2/C(=N)N3C=CSC3=NC2=O)cc1	HNF4A DNA FP 51 (not shown: Rpn11 inh)
CC(C)NC(=O)C1(C)CSCC(=O)N1C1CC1 (centres undefined)	none (no result: Rpn11 inh, TPT1 inhibitor)
O=C1C=C(Nc2ccccc2O)c2ccccc2C1=O	SENP1 FRET inh 30
COc1ccc(C(=O)/C=C/Nc2ccc([N+](=O)[O-])cc2C)cc1OC	HNF4A DNA FP 37, CSN inh 46
CCCCCCC(=O)Nc1cc2c(C)cc(=O)oc2cc1C	none
O=C(O)c1cccc(-n2cccc2/C=C2/NC(=O)N(c3cccc(Cl)c3)C2=O)c1	CSN inh 35
COc1ccc(N2CCN(c3ccc(C(N)=O)cc3[N+](=O)[O-])CC2)cc1	CSN inh 75
O=C(N/N=C/c1ccc2c(c1)OCO2)c1cc2ccccc2o1	none
C#CC(=O)CC1(CN(Cc2ccccc2)C(=O)OC(C)(C)C)CCCCC1	Rpn11 inh 40 (no result: TPT1 inhibitor)
CCCC1=C/C(=C/c2ccc(-c3ccccc3OC)o2)C(=O)O1	Rpn11 inh 49
CC1=NN(c2ccccc2)C(=O)C1CCC#N (centres undefined)	none (no result: TPT1 inhibitor)
NC(=O)CSc1nc2scc(-c3ccco3)c2c(=O)n1-c1ccccc1	none
O=C(Nc1ccc(O)c(-c2nc3ccccc3s2)c1)C1=COCCO1	none
O=c1cc(-c2ccco2)oc2c1ccc1ccccc12	CSN inh 39
CS(=O)(=O)Nc1ccc2c(c1)[C@H]1C[C@H](CC(=O)NCc3cccc(F)c3)O[C@@H](CO)[C@H]1O2	none (no result: TPT1 inhibitor)
CCc1ccc(NC(=O)C(=O)c2ccccc2NC(C)=O)cc1	none (no result: TPT1 inhibitor)
CC(=O)N1c2ccccc2N=C(c2ccc3c(c2)OCO3)C1C(=O)NCc1ccccc1 (centres undefined)	none (no result: Rpn11 inh, TPT1 inhibitor)
O=C1NC[C@H](CC2CCCCC2)N(CCc2cccc(F)c2)C1=O	CSN inh 38
COc1ccccc1N1C(=O)C2C(C(=O)c3ccccc3)=NN(c3ccccc3)C2C1=O (centres undefined)	none
O=[N+]([O-])c1ncccc1OCc1ccc(Cl)c(Cl)c1	none
Cc1ccc(S(=O)(=O)CCC(=O)OC(C)C(=O)N2CCc3ccccc32)cc1 (centres undefined)	CSN inh 40
COc1ccc(NC(=O)Cn2nnc(C(=O)NCc3ccc4c(c3)OCO4)c2N)cc1	none
Cc1cc(C)cc(N(CC(=O)NC(C)(C)C)C(=O)CNC(=O)c2cccs2)c1	none
CN(CC(=O)Nc1ccccc1Cl)CC(=O)N1CCc2ccccc21	none (no result: TPT1 inhibitor)
Cc1ccc(NC(=O)CN2C(=O)N/C(=C\c3cccnc3)C2=O)cc1	none
CCCCOCCCNC(=O)C[C@@H]1C[C@@]2(C(=O)OC)CC(C)(C)CC=C2N(Cc2ccccc2)C1=O	none (no result: Rpn11 inh, TPT1 inhibitor)
Clc1ccccc1C=NNc1ccccn1	none (no result: TPT1 inhibitor)
Cc1cccc(C)c1N1CCN(C(c2cc3ccccc3o2)c2nnnn2C(C)(C)C)CC1 (centres undefined)	none (no result: Rpn11 inh, TPT1 inhibitor)
COc1cc(/C=C2\SC(N)=NC2=O)ccc1O	SENP1 FRET inh 40 (no result: TPT1 inhibitor)
CCN/C=C(\C#N)S(=O)(=O)c1ccc(Br)cc1	CSN inh 100
COc1ccc(Br)cc1CN1CCN(Cc2c[nH]c3ccccc23)CC1	HNF4A DNA FP 59
CCCCN(C(=O)Cc1ccc(S(=O)(=O)N2CCOCC2)s1)c1c(N)n(CC(C)C)c(=O)[nH]c1=O	none (no result: TPT1 inhibitor)
COc1cc(OC)nc(Oc2cc(C=O)ccc2OC)n1	none
O=C(COc1ccc2c(-c3ccccc3)cc(=O)oc2c1)Nc1ccc(CCO)cc1	CSN inh 66
O=C(COC(=O)c1ccccc1NCCO)Nc1cccc(S(=O)(=O)NC2=NCCCCC2)c1	none
CN1c2ccccc2C(C)(C)C12C=Cc1cc(O)ccc1O2 (centres undefined)	Rpn11 inh 82, HNF4A DNA FP 35
Cc1onc(-c2ccccc2Cl)c1C(=O)NCc1ccco1	CSN inh 49
CC(=O)Nc1cccc(OCC(O)Cn2cnc3ccccc32)c1 (centres undefined)	CSN inh 58
O=C1CCCC2=C1Sc1ccccc1N2	SENP1 FRET inh 52
Clc1ccc(-c2ccc(C=Nc3ccc(N4CCOCC4)cc3)o2)cc1	none
O=[N+]([O-])c1cccc(/C=N\N2CCN(Cc3ccccc3Cl)CC2)c1	HNF4A DNA FP 42
CCOC(=O)Cc1csc(SCC(=O)Nc2sc3c(c2C(N)=O)CCC3)n1	CSN inh 37
COc1cc(C=Nc2cccc(C)c2)c(O)c([N+](=O)[O-])c1	Rpn11 inh 39
Cc1cc(N2C(=O)C(O)=C(C(=O)c3cc4ccccc4o3)C2c2ccc(OC(C)C)cc2)no1 (centres undefined)	none
O=C(CCN1CCN(c2ccccc2)CC1)Nc1ccc(Cl)cc1	none
O=C(NCCCCCCCN1CCCCCCC1)C(C1CCCCC1)C1CCCCC1	CSN inh 55 (no result: TPT1 inhibitor)
Cc1cc2c(C)nc(N/N=C/c3ccc(F)cc3)nc2o1	none
COc1cc(Br)cc(/C=C/c2ccc3cccc(O)c3n2)c1O	SENP1 FRET inh 67
COc1ccc(CSCC(=O)N/N=C/c2ccc(OCC(=O)N3CCCCC3)cc2)cc1	none
COC(=O)CCC(=O)OC1(C)C(=O)C=C2C=C(c3ccsc3)OC=C2C1=O (centres undefined)	CSN inh 38

Compound activity from PubChem BioAssay.
